Data set [1] deals with Glutamate NMDA receptor; Grin1/Grin2a (Rattus norvegicus, UniProt P35439+Q00959). Kind of data set: Antagonist activity at rat recombinant GluN1/GluN2A receptor expressed in Xenopus laevis oocytes assessed as inhibition of glutamate-induced response by two-electrode voltage-clamp electrophysiology assay. Format: functional, cell-based, Oocyte. Conditions: read-out: Ki(app). Background: Two-electrode voltage clamp holds a large cell at a set potential and records current.

The target in data set [2] is Glutamate NMDA receptor; Grin1/Grin2b (Rattus norvegicus, UniProt P35439+Q00960). Briefly: Antagonist activity rat recombinant GluN1/GluN2B receptor expressed in Xenopus laevis oocytes assessed as inhibition of glutamate-induced response by two-electrode voltage-clamp electrophysiology assay. In kind it is functional, cell-based, Oocyte. Conditions: read-out: Ki(app). The essentials:
(§1)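 Two-electrode voltage clamp of oocytes expressing rat GluN1a with the given GluN2 subunit, held at −60 mV in buffer of 116 mM NaCl, 2 mM KCl, 0.3 mM BaCl2, 5 mM HEPES, pH 7.4. Response is the steady plateau to bath-applied 10 μM L-glutamate plus 10 μM glycine. IC50 converted to apparent Ki via Ki = IC50/(1 + [agonist]/EC50). Means ± s.e.m.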

Data set [3] deals with Glutamate NMDA receptor; Grin1/Grin2c (Rattus norvegicus, UniProt P35439+Q00961). Kind of data set: Antagonist activity rat recombinant GluN1/GluN2C receptor expressed in Xenopus laevis oocytes assessed as inhibition of glutamate-induced response by two-electrode voltage-clamp electrophysiology assay. In kind it is functional, cell-based, Oocyte. Conditions: read-out: Ki(app). The method in brief: as §1

Data set [4] addresses Ionotropic glutamate receptor NMDA 1/2D (Rattus norvegicus, UniProt P35439+Q62645). Briefly: Antagonist activity rat recombinant GluN1/GluN2D receptor expressed in Xenopus laevis oocytes assessed as inhibition of glutamate-induced response by two-electrode voltage-clamp electrophysiology assay. In kind it is functional, cell-based, Oocyte. Conditions: read-out: Ki(app).
The target in data set [5] is Glutamate receptor ionotropic, kainate 1 (Homo sapiens, UniProt P39086). Briefly: Antagonist activity at human recombinant GluK1 receptor expressed in human HEK293 cells assessed as inhibition of glutamate-stimulated calcium influx by fluorescence assay. Format: functional, cell-based. The essentials: (§2)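 HEK293 lines stably expressing homomeric human GluK1(Q) or GluK2(Q), passaged no more than 20 times. Ca2+ influx is read as fluorescence, with concanavalin A present. Test compound is added in a first run, then L-glutamate plus antagonist in a second run (final glutamate 30 μM for GluK1, 10 μM for GluK2). IC50 values are converted to KB. Means ± s.e.m.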
Sequence of Glutamate receptor ionotropic, kainate 1 (P39086 whole entry): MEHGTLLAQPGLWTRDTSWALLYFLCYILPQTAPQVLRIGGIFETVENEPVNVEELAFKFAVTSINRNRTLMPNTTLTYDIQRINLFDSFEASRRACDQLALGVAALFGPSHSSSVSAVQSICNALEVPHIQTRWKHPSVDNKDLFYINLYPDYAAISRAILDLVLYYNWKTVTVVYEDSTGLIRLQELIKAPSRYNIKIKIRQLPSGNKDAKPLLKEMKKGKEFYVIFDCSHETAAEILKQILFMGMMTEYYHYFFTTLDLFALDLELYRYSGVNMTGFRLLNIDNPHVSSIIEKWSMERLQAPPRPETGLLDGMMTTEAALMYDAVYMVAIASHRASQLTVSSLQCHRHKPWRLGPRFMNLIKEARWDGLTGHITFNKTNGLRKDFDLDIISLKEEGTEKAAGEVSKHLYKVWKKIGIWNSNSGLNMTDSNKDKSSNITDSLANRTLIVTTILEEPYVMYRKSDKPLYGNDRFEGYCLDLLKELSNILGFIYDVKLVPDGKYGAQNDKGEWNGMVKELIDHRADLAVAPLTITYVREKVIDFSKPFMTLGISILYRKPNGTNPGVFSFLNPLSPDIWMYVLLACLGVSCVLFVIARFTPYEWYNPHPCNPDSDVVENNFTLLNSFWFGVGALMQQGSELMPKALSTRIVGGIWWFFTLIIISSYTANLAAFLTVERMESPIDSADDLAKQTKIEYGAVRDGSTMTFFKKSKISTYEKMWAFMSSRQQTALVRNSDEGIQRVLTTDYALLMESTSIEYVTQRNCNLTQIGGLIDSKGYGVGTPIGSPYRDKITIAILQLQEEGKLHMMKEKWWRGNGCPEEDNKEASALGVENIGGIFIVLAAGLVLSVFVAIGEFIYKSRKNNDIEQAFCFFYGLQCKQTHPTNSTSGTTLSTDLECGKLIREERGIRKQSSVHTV

Data set [6] concerns the target Glutamate receptor ionotropic, kainate 2 (Homo sapiens, UniProt Q13002). Briefly: Antagonist activity at human recombinant GluK2 receptor expressed in human HEK293 cells assessed as inhibition of glutamate-stimulated calcium influx by fluorescence assay. Format: functional, cell-based. The essentials: as §2
Data set [7] has as its target Glutamate receptor ionotropic, kainate 3 (Homo sapiens, UniProt Q13003). Kind of data set: Antagonist activity at human recombinant GluK3 receptor expressed in human HEK293 cells assessed as inhibition of glutamate-stimulated calcium influx by fluorescence assay. In kind it is functional, cell-based.
Data set [8] is filed under the species Rattus norvegicus. Kind of data set: Antagonist activity at AMPA receptor in CA3 region of rat hippocampus assessed as change in AMPA-mediated field excitatory postsynaptic potential at 100 uM. Format: functional, tissue-based. The method in brief:
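Field EPSPs recorded from transverse rat hippocampal slices (400 μm), CA3 mossy fiber synapses. Compound 100 μM perfused 30 min. fEPSPs averaged every 2 min; slope between 20 and 80% of maximum measured and expressed as % of control slope. Mean ± s.e.m., n=4.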

In data set [9] the target is Glutamate receptor ionotropic, kainate 3 (Rattus norvegicus) (UniProt P42264). Briefly: Displacement of [3H]-Kainate from wild type rat GluK3 receptor transfected in human HEK293 cells at 100 uM by immunoblot analysis. In kind it is cell-based. (Displacement assays read how much labelled ligand stays bound in the presence of the test substance.)
Sequence of Glutamate receptor ionotropic, kainate 3 (Rattus norvegicus) (P42264 whole entry): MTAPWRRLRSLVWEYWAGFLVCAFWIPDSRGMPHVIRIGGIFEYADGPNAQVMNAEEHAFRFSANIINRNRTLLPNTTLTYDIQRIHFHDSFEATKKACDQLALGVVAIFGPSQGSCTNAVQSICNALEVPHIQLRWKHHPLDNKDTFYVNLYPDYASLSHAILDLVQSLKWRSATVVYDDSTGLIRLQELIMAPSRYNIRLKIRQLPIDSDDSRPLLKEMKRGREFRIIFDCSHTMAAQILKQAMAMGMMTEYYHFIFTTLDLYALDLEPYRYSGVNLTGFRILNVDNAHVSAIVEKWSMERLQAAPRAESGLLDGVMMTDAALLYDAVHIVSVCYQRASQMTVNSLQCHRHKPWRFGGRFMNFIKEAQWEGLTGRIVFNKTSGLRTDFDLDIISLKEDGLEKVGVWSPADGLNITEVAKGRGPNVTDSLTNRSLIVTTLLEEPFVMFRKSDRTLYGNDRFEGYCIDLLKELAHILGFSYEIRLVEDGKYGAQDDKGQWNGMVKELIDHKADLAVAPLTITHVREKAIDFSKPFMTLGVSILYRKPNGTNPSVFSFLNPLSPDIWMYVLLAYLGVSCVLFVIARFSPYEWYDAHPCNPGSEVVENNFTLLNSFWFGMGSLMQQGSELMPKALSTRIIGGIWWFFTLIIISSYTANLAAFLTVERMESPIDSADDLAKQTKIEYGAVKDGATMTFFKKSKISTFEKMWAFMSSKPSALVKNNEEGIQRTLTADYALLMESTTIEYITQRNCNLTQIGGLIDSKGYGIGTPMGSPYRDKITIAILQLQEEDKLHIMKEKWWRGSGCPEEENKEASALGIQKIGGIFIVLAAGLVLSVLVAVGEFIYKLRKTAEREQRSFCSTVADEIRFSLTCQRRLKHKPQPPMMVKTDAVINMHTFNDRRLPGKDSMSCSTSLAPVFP
The target is the same in data set [10]. Kind of data set: Displacement of [3H]-Kainate from wild type rat GluK3 receptor transfected in human HEK293 cells at 1 mM by immunoblot analysis. In kind it is cell-based.
Data set [11] shares this target. Kind of data set: Displacement of [3H]-Kainate from wild type rat GluK3 receptor transfected in human HEK293 cells at 300 uM by immunoblot analysis. In kind it is cell-based.
Data set [12] relates to Rattus norvegicus. Kind of data set: Antinociceptive activity in Wistar rat nerve injury model assessed as reversal of drop in mechanical withdrawal threshold at 30 mg/kg, ip administered before 1 hr on day 7 of injury relative to control. Format: functional, organism-based. Also on record: dose 30 mg/kg. The essentials:
(§3)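 Male Wistar rats (~250 g) with partial saphenous nerve ligation injury, tested on day 7 after injury and also before injury. Drug at 30 mg/kg or vehicle is given i.p. (n=5/group), with testing starting 15 min later. Mechanical threshold is taken from von Frey stimulus:response curves on both hindpaws (5 applications per hair). Thermal latency to radiant heat is the mean of 3 trials per hindpaw. Analysis by two-way ANOVA.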

Data set [13] concerns Rattus norvegicus. Briefly: Antinociceptive activity in Wistar rat nerve injury model assessed as increased thermal withdrawal latency at 30 mg/kg, ip. In kind it is functional, organism-based. Also on record: dose 30 mg/kg. The essentials:
as §3

The species entered for data set [14] is Rattus norvegicus. Briefly: Selectivity ratio of IC50 for rat GluK3 receptor to IC50 for rat GluK1 receptor. The method in brief: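 IC50 ratio from whole-cell patch clamp on HEK293 cells stably expressing homomeric GluK1 or GluK3, voltage clamped at −70 mV, 20°C. Glutamate is applied fast through a theta tube. Antagonist is applied about 2 min or until the response is stable, at five concentrations per cell, giving a dose-response curve for each cell.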

In data set [15] the test system is HEK293. Kind of data set: Displacement of [3H]-Kainate from rat GluK3 A660S mutant transfected in human HEK293 cells at 100 uM by immunoblot analysis. Format: cell-based.
Data set [16] relates to HEK293. Briefly: Displacement of [3H]-Kainate from […] rat GluK3 A660S mutant transfected in human HEK293 cells at 1 mM by immunoblot analysis. Format: cell-based.
Data set [17] has as its system HEK293. Kind of data set: Displacement of [3H]-Kainate from […] rat GluK3 A660S mutant transfected in human HEK293 cells at 300 uM by immunoblot analysis. Format: cell-based.
For data set [18], the system named is Rattus norvegicus. Briefly: Antinociceptive activity in Wistar rat at 30 mg/kg, ip. More on the design: dose 30 mg/kg. In kind it is functional, organism-based. The method in brief:
as §3

Data set [19] is described as follows: Solubility of the compound in water at >100 uM. Format: physicochemical. Conditions: buffer.
In data set [20] the target is Glutamate NMDA receptor; Grin1/Grin2b (Rattus norvegicus) (UniProt P35439+Q00960). Briefly: Antagonist activity rat recombinant GluN1/GluN2B receptor expressed in Xenopus laevis oocytes assessed as inhibition of glutamate-induced response at 100 uM by two-electrode voltage-clamp electrophysiology assay. Conditions: Oocyte. In kind it is functional, cell-based. The method in brief: (§4)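 Rat GluN1a co-expressed with GluN2A, 2B, 2C or 2D in Xenopus oocytes. Two-electrode voltage clamp at −60 mV in buffer of 116 mM NaCl, 2 mM KCl, 0.3 mM BaCl2, 5 mM HEPES, pH 7.4. Response is the steady plateau evoked by bath-applied 10 μM L-glutamate plus 10 μM glycine. Read-out is percent antagonism by 100 μM test compound.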

The target of data set [21] is Glutamate NMDA receptor; Grin1/Grin2c (Rattus norvegicus) (UniProt P35439+Q00961). Kind of data set: Antagonist activity rat recombinant GluN1/GluN2C receptor expressed in Xenopus laevis oocytes assessed as inhibition of glutamate-induced response at 100 uM by two-electrode voltage-clamp electrophysiology assay. In kind it is functional, cell-based. Conditions: Oocyte. The method in brief:
as §4

The source made the active and inactive calls. A value given as a limit tells only on which side of the number the result lay.

Sequence of Glutamate receptor ionotropic, kainate 2 (Q13002 whole entry): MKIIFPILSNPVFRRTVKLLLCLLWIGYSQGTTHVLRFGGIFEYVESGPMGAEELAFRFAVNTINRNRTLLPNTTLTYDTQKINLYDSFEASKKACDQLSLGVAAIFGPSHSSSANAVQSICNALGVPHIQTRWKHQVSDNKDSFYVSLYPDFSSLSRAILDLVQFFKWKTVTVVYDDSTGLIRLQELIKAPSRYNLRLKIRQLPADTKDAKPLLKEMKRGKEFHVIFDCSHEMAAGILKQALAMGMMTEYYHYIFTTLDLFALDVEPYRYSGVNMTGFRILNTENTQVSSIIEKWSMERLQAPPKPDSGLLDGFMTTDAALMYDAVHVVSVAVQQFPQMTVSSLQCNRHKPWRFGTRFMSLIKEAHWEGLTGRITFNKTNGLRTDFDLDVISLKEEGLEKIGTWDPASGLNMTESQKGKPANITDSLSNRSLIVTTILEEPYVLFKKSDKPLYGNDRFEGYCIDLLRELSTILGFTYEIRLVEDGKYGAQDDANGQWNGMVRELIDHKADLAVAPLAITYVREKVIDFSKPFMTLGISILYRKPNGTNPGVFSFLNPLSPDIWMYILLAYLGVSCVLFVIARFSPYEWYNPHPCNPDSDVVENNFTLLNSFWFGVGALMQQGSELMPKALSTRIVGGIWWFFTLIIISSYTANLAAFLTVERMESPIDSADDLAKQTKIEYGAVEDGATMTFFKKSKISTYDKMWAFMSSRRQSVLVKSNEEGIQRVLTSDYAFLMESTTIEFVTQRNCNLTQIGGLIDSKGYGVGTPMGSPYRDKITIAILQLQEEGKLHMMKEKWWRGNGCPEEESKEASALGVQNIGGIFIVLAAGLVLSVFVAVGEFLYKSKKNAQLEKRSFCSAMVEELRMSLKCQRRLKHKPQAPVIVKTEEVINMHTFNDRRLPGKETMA
Sequence of Ionotropic glutamate receptor NMDA 1/2D (Q62645 whole entry, other chains not shown): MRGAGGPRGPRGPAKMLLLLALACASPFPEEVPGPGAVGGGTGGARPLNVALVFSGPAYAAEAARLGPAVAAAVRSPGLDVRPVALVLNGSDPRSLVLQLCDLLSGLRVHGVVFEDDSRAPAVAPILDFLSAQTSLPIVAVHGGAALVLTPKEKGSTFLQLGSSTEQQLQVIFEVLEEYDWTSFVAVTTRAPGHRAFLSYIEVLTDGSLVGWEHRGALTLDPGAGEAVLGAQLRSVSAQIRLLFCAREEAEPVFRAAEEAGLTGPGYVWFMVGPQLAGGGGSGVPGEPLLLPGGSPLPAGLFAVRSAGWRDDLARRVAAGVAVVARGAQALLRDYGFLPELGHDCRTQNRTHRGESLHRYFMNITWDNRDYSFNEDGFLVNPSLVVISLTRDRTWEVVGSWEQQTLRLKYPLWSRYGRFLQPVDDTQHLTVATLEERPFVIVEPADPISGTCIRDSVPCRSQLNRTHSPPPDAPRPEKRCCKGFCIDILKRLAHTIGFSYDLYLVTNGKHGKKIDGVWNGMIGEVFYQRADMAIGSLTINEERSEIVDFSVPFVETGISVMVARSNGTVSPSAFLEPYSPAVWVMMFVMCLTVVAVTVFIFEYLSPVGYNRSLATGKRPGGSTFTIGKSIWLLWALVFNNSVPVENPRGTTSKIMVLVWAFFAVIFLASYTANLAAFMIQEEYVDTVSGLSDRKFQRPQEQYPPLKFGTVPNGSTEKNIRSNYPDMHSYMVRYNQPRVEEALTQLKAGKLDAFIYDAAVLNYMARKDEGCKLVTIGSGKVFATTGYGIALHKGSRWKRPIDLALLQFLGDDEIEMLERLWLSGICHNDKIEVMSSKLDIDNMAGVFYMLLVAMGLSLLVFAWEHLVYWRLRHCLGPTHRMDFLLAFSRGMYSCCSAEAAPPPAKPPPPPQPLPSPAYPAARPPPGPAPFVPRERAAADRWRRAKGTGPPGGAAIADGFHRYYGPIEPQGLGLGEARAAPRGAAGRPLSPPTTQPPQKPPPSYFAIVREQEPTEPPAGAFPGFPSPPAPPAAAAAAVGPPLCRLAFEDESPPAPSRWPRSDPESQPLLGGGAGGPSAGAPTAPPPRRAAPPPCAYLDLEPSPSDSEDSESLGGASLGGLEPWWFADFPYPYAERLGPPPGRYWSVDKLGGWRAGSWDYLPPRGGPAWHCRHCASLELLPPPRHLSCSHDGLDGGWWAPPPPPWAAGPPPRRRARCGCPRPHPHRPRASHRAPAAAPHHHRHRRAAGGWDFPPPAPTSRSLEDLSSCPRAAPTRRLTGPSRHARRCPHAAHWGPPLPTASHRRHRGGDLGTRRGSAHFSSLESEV
Sequence of Glutamate receptor ionotropic, kainate 3 (Q13003 whole entry): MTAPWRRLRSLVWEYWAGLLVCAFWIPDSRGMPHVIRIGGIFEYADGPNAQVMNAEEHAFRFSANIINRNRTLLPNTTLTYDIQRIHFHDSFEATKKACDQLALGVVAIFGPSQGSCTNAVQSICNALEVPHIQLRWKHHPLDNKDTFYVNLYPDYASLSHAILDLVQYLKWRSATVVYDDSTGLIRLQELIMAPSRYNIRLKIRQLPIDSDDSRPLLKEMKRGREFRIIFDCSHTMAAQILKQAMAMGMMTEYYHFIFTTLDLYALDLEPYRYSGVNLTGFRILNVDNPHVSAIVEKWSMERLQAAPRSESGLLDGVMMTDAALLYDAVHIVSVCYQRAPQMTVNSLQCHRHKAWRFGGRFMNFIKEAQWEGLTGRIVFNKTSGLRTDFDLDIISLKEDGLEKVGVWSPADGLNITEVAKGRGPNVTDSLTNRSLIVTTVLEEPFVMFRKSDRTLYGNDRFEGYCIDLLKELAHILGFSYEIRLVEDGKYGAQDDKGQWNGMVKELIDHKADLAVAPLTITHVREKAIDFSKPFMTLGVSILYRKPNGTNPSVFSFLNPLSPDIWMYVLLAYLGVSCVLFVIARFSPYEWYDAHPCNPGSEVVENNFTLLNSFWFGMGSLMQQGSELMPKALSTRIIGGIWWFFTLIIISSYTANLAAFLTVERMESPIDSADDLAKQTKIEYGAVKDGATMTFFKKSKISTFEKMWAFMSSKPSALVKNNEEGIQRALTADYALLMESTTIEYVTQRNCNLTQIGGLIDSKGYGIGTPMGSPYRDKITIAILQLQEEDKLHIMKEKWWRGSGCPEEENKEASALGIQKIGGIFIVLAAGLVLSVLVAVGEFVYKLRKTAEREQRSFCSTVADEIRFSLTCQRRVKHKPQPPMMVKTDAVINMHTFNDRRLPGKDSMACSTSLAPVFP

Regarding `O=C(O)[C@H]1NCCN(C(=O)c2ccc3cc(I)c4ccccc4c3c2)[C@H]1C(=O)O` (relative stereo), the Ki in [1] was determined as 7.4 µM; in data set [2], 3.8 µM; in [3], 1.9 µM; in [4], 1 µM. Moreover, the IC50 in [5] is 0.65 µM; in [6], over 100 µM; in [7] it was 81.3 µM. Moreover, the Kb is 4.8 µM in data set [5] and over 100 µM in [6]. For the same molecule, in the data set filed under Rattus norvegicus [8], the outcome was inactive. Moreover, the inhibition entry (in data set [9]; in [10]; in data set [11]; in the data set with HEK293 [15]; in the data set with HEK293 [16]; in the data set with HEK293 [17]) was “Active” throughout. The result in the data set on Rattus norvegicus [12], in the data set with Rattus norvegicus [13] and in the data set with Rattus norvegicus [18] was Active. The Ratio IC50 in the data set filed under Rattus norvegicus [14] is over 100.
Turning to `O=C(O)[C@H]1NCCN(C(=O)c2ccc3cc(-c4ccccc4)ccc3c2)[C@H]1C(=O)O` (relative stereo), the Ki in data set [1] is over 100 µM; in [2], over 100 µM; in data set [3], 5.1 µM; in data set [4], 2.4 µM. For the same molecule, the Kb is 5.8 µM in [5] and over 100 µM in [6]. In [19], the solubility result is listed as “Insoluble”.
Take `O=C(O)c1ccc(-c2ccc(C(=O)N3CCN[C@H](C(=O)O)[C@@H]3C(=O)O)cc2)cc1` (relative stereo): the Ki in data set [2] and in data set [3] was over 100 µM throughout. Further, the inhibition in data set [20] and in [21] was under 15% in each case. For the same molecule, the antagonist dissociation constant (Kb) in [5] came to 51.5 µM. The solubility entry in data set [19] is given as “Insoluble”.

One may read the IC50 as the concentration at which inhibition is half-maximal. For orientation: Kb means the equilibrium dissociation constant of an antagonist, usually derived from a functional assay. As a reminder, the inhibition is how much of the control response was suppressed.

The values above are taken from ChEMBL document CHEMBL1949555, “Piperazine-2,3-dicarboxylic acid derivatives as dual antagonists of NMDA and GluK1-containing kainate receptors” (J Med Chem, 2012).
